Where “and” joins values, the source holds several entries; their conditions need not be identical. Equal entries are not always repeated. Blank lines part the entries; values can stand above or below the compound they belong to.
Columns and labels:
ASCT-2 transporter [1] = molecular target: T1, ASCT-2 transporter (Homo sapiens, UniProt Q15758); experiment: [3H]glutamine uptake concentration dependency; format: cell-based; conditions: for affinity towards the ASCT-2 transporter (in words): human PC-3 cell line
T1 sequence (Q15758 1-541): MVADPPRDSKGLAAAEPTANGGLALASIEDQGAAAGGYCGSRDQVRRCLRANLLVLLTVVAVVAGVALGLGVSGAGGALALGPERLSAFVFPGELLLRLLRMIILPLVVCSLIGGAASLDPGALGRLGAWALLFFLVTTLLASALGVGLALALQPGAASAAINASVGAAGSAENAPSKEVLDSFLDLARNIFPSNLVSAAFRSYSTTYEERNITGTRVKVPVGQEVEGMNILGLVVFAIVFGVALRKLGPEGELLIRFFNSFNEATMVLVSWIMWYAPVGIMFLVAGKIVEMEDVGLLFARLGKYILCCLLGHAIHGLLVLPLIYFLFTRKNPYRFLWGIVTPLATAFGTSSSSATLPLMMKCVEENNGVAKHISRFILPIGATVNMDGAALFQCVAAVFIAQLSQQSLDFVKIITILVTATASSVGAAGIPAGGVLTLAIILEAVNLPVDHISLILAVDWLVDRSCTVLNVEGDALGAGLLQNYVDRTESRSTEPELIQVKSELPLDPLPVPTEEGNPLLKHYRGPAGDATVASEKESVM
How it was run: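 Human PC-3 cells kept in RPMI with 10% FCS, 1% L-glutamine and pen/strep, plated the prior day at 175,000 cells/mL. Washed twice in HEPES+ (pH 7.4), then 5 min at 37 °C with [3H]-L-glutamine (111 kBq/mL) over a 10–1200 μM glutamine stock series, ± unlabelled test compound. Ice-cold PBS+BSA stop, NaOH lysis, scintillation counting, BCA normalisation. Non-linear Michaelis-Menten fits; Ki from Km and Km,app at inhibitor concentration.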

ASCT-2 transporter [2] = molecular target: T2, ASCT-2 transporter (Rattus norvegicus, UniProt D3ZJ25); experiment: [3H]glutamine uptake concentration dependency; format: cell-based; conditions: for affinity towards the ASCT-2 transporter (in words): rat F98 cell line
T2 sequence (D3ZJ25 1-555): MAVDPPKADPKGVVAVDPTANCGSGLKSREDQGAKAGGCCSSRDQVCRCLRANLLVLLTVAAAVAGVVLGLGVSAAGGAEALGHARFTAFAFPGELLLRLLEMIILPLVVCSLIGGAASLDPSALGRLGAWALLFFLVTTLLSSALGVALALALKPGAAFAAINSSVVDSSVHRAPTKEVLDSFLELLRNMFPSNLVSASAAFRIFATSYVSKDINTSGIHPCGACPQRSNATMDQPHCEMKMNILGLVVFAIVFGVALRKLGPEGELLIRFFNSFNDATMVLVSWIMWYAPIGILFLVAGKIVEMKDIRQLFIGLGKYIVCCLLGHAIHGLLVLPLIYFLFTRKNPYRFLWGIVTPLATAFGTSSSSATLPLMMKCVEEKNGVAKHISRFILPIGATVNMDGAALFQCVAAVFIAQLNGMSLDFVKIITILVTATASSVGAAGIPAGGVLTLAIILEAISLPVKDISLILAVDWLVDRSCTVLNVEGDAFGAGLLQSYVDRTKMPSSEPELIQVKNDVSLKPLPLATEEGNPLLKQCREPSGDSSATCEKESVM
How it was run: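 Rat F98 cells grown in DMEM with 10% FCS, 1% L-glutamine and pen/strep, seeded the day before at 125,000 cells/mL. After two HEPES+ washes (pH 7.4), cells took up [3H]-L-glutamine (111 kBq/mL) for 5 min at 37 °C. Glutamine stocks spanned 10–1200 μM, ± non-radioactive test compound. Stopped on ice, NaOH lysis, scintillation counting, BCA protein correction. Ki from Michaelis-Menten Km versus Km,app.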

ASCT-2 = molecular target: T3, ASCT-2 (Homo sapiens, UniProt Q15758); experiment: Inhibition of [3H]-L-glutamine uptake in PC-3 cells; format: cell-based; conditions: 5 min, 37 °C, n=3
T3 sequence (Q15758 1-541): T1 sequence (Q15758 1-541)
How it was run: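 PC-3 cells grown in RPMI with 10% FCS, 1% L-glutamine and pen/strep at 37 °C, 5% CO2, seeded at 175,000 cells/mL the day before. Washed twice in HEPES+ buffer (pH 7.4, 100 mM NaCl, 1 g/L BSA), then given [3H]-L-glutamine (111 kBq/mL) with unlabelled glutamine ± test compound. Stopped on ice with cold PBS+BSA, NaOH-lysed, scintillation-counted, BCA protein-corrected.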

[3] = system: SLC1A5 knock-out HEK-293 cell line; experiment: Inhibition of [3H]glutamine uptake in ASCT-2 knock-out HEK-293 cell line; format: cell-based; conditions: 50 μM glutamine; 5 min, 37 °C; n=3
How it was run: (§1)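 Wild-type or CRISPR-Cas9 SLC1A5-knockout HEK-293 cells grown in DMEM (10% FCS, 1% L-glutamine), seeded at 175,000 cells/mL on poly-D-lysine-coated wells the day before. Washed in HEPES+ (pH 7.4), then given 50 μM [3H]-L-glutamine/glutamine ± test compound. Stopped with ice-cold PBS+BSA, washed, lysed in 0.1 M NaOH, scintillation-counted, BCA protein-normalized. Knockout checked by flow cytometry.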

[4] = system: ASCT-2 expressing wild-type HEK-293 cells; experiment: Inhibition of [3H]glutamine uptake in wild-type HEK-293 cell line; format: cell-based; conditions: 50 μM glutamine; 5 min, 37 °C; n=3
How it was run: as §1

[5] = In vitro stability in formulation; format: physicochemical; conditions: 37 °C; analytical HPLC; no degradation products found
How it was run: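 Radiolabelled test compound held in its formulation at 37 °C for 30, 70, 120 and 180 min after radiosynthesis. Formulation was HPLC eluate (ethanol/10 mM ammonium acetate), diluted with PBS for the biphenyl analogue. At each point 7 MBq was run on analytical C18 HPLC with radio and UV (205 nm) detection at 1.0 mL/min. Runs were isocratic, ethanol/10 mM ammonium acetate 10:90 or 30:70.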

LogD7.4 determination = format: physicochemical; conditions: n=3
How it was run: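 1 MBq radiolabelled test compound added to PBS/n-octanol (1:1, V:V), vortexed and spun 10 min at 1100 g. Aliquots of each layer counted in a NaI(Tl) scintillation counter. LogD7.4 taken as log of octanol/PBS count ratio; n=3.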

PC-3 xenograft = experiment: Dynamic microPET in PC-3 xenograft model; format: in vivo, mice
How it was run: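 Male Swiss nu/nu mice (n=5) received 5 × 10^6 PC-3 cells with Matrigel in the right flank at 8 weeks and the left flank a week later; scanned seven weeks post-inoculation. Fasted ≥6 h, isoflurane anaesthesia, 18.5 MBq i.v. via tail vein. 1-h dynamic PET (1-min frames to 25 min, then 5-min), then CT. Manual tumor and leg-muscle ROIs; SUV decay- and syringe-corrected.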

[6] = Biodistribution study in PC-3 inoculated mice; format: in vivo
How it was run: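 PC-3 flank xenografts in male Swiss nu/nu mice, prepared as for imaging. Seven weeks post-inoculation, 5.0 MBq radiotracer given i.v. via lateral tail vein. Mice killed by cervical dislocation at 20 and 60 min p.i. (n=3 each). Blood drawn by cardiac puncture; organs dissected, rinsed with water, weighed and counted. Results as %ID/g ± SD.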

[7] = reported for glutamine; cited from earlier work
[8] = Swiss nu/nu male mice, PC-3, i.v., 20 min, n=3
[9] = Swiss nu/nu male mice, PC-3, i.v., 60 min, n=3

Ki (ASCT-2 transporter [1]): 604 µM
affinity towards the ASCT-2 transporter (in words) (ASCT-2 transporter [1]): low affinity
Ki (ASCT-2 transporter [2]): 1420 µM
affinity towards the ASCT-2 transporter (in words) (ASCT-2 transporter [2]): low affinity
relative uptake of [3H]-L-glutamine in presence of inhibitor compared to basal uptake (ASCT-2): 92 ± 1%
Structure (SMILES): N[C@@H](CCC(=O)Nc1ccc(-c2ccc(F)cc2)cc1)C(=O)O [FBPG, N5-(4’-fluoro-[1,1’-biphenyl]-4-yl)glutamine]
relative uptake of [3H]glutamine in presence of inhibitor compared to basal uptake, ASCT-2 KO HEK-293 [3]: 58 ± 9%
relative uptake of [3H]glutamine in presence of inhibitor compared to basal uptake, Wild-type HEK-293 [4]: 95 ± 6%

Ki (ASCT-2 transporter [1]): 234 µM
affinity towards the ASCT-2 transporter (in words) (ASCT-2 transporter [1]): moderate affinity
Ki (ASCT-2 transporter [2]): 850 µM
affinity towards the ASCT-2 transporter (in words) (ASCT-2 transporter [2]): low affinity
relative uptake of [3H]-L-glutamine in presence of inhibitor compared to basal uptake (ASCT-2): 94 ± 9%
Structure (SMILES): N[C@@H](CCC(=O)Nc1ccc(F)cc1)C(=O)O [FPG, N5-(4-fluorophenyl)glutamine]
relative uptake of [3H]glutamine in presence of inhibitor compared to basal uptake, ASCT-2 KO HEK-293 [3]: 60 ± 7%
relative uptake of [3H]glutamine in presence of inhibitor compared to basal uptake, Wild-type HEK-293 [4]: 96 ± 7%

Structure (SMILES): N[C@@H](CCC(=O)Nc1ccc(-c2ccc([18F])cc2)cc1)C(=O)O [[^18F]FBPG, [^18F]fluorobiphenylglutamine]
stability in formulation [5]: at least 3 hours
logD7.4 (octanol/PBS ratio at pH 7.4) (LogD7.4 determination): 1.11 ± 0.01 and 1.11
T/Mmean (mean tumor-to-muscle ratio) (PC-3 xenograft; PC-3 xenograft mice, 18.5 MBq i.v., leg muscle as reference): 1.20 ± 0.15
SUVmean (mean standardized uptake value) (PC-3 xenograft; PC-3 xenograft mice, 18.5 MBq i.v., tumor ROI): 0.17 ± 0.04
tumor uptake on PET (in words) (PC-3 xenograft; mice bearing PC-3 xenografts): very low uptake
bone uptake as indication of defluorination (in words) ([6]; PC-3 inoculated mice): No enhanced uptake in the bone
Bladder uptake %ID/g 20 min post-injection [6, 8]: 1.33 ± 0.77 %ID/g
Blood uptake %ID/g 20 min post-injection [6, 8]: 5.49 ± 0.74 %ID/g
Bone uptake %ID/g 20 min post-injection [6, 8]: 0.95 ± 0.20 %ID/g
Brain uptake %ID/g 20 min post-injection [6, 8]: 0.67 ± 0.13 %ID/g
Fat uptake %ID/g 20 min post-injection [6, 8]: 0.92 ± 0.26 %ID/g
Heart uptake %ID/g 20 min post-injection [6, 8]: 2.03 ± 0.47 %ID/g
Kidney uptake %ID/g 20 min post-injection [6, 8]: 11.52 ± 3.91 %ID/g
Large intestine uptake %ID/g 20 min post-injection [6, 8]: 0.39 ± 0.14 %ID/g
Liver uptake %ID/g 20 min post-injection [6, 8]: 7.43 ± 1.80 %ID/g
Lung uptake %ID/g 20 min post-injection [6, 8]: 5.03 ± 1.14 %ID/g
Muscle uptake %ID/g 20 min post-injection [6, 8]: 0.45 ± 0.09 %ID/g
Prostate uptake %ID/g 20 min post-injection [6, 8]: 2.13 ± 1.90 %ID/g
Skin uptake %ID/g 20 min post-injection [6, 8]: 0.79 ± 0.10 %ID/g
Small intestine uptake %ID/g 20 min post-injection [6, 8]: 5.77 ± 5.82 %ID/g
Spleen uptake %ID/g 20 min post-injection [6, 8]: 3.11 ± 0.28 %ID/g
Stomach uptake %ID/g 20 min post-injection [6, 8]: 2.89 ± 1.72 %ID/g
Tumor uptake %ID/g 20 min post-injection [6, 8]: 0.46 ± 0.09 %ID/g
Bladder uptake %ID/g 60 min post-injection [6, 9]: 2.54 ± 1.47 %ID/g
Blood uptake %ID/g 60 min post-injection [6, 9]: 4.24 ± 0.85 %ID/g
Bone uptake %ID/g 60 min post-injection [6, 9]: 0.67 ± 0.14 %ID/g
Brain uptake %ID/g 60 min post-injection [6, 9]: 0.38 ± 0.03 %ID/g
Fat uptake %ID/g 60 min post-injection [6, 9]: 1.21 ± 1.05 %ID/g
Heart uptake %ID/g 60 min post-injection [6, 9]: 1.50 ± 0.52 %ID/g
Kidney uptake %ID/g 60 min post-injection [6, 9]: 14.46 ± 1.71 %ID/g
Large intestine uptake %ID/g 60 min post-injection [6, 9]: 0.53 ± 0.07 %ID/g
Liver uptake %ID/g 60 min post-injection [6, 9]: 4.44 ± 0.83 %ID/g
Lung uptake %ID/g 60 min post-injection [6, 9]: 3.75 ± 0.43 %ID/g
Muscle uptake %ID/g 60 min post-injection [6, 9]: 0.48 ± 0.28 %ID/g
Prostate uptake %ID/g 60 min post-injection [6, 9]: 2.60 ± 1.12 %ID/g
Skin uptake %ID/g 60 min post-injection [6, 9]: 0.57 ± 0.10 %ID/g
Small intestine uptake %ID/g 60 min post-injection [6, 9]: 19.10 ± 4.83 %ID/g
Spleen uptake %ID/g 60 min post-injection [6, 9]: 2.07 ± 0.26 %ID/g
Stomach uptake %ID/g 60 min post-injection [6, 9]: 0.85 ± 0.01 %ID/g
Tumor uptake %ID/g 60 min post-injection [6, 9]: 0.42 ± 0.09 %ID/g

Structure (SMILES): NC(=O)CC[C@H](N)C(=O)O [glutamine]
logD7.4 [7]: −3.64

From article PMC7814958 (Nuclear medicine and biology, 2020)
